Activity calls are given as the source filed them. The calls are words filed in the database; no cut-off is given here.
Tests used:
[1] = biological target: T1, Lethal(3)malignant brain tumor-like protein 3 (Homo sapiens, UniProt Q96JM7); assay: Binding affinity to GFP-tagged full length L3MBTL3 (unknown origin) assessed as diffusion coefficient at 1 uM (reference value: 0.037549815 um2/s)
T1 sequence (Q96JM7 whole entry): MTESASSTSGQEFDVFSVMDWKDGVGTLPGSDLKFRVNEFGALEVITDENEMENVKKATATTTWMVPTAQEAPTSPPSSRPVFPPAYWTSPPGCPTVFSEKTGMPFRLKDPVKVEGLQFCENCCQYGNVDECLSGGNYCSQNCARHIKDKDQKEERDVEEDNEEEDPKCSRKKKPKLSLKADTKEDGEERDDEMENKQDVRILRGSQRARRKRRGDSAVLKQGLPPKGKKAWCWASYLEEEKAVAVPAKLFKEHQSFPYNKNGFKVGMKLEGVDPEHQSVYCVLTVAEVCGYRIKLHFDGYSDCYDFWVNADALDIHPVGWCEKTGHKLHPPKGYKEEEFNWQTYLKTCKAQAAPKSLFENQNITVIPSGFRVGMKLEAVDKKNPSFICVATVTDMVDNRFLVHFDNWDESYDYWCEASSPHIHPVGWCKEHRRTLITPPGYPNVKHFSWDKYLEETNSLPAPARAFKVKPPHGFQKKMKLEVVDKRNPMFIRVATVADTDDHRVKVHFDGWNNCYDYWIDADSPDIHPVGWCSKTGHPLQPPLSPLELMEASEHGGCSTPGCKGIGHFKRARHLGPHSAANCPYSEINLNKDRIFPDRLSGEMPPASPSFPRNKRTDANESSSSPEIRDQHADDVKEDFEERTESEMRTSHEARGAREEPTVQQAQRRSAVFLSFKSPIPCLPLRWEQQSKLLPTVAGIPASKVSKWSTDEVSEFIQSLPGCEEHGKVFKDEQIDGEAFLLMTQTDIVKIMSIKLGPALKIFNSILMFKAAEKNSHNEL

[2] = biological target: T2, Lethal(3)malignant brain tumor-like protein 3 (Homo sapiens) (UniProt Q96JM7); assay: Inhibition of GFP-3MBT tagged L3MBTL3 (unknown origin) expressed in HEK293 cells assessed as reduction in recovery of fluorescence intensity up to 0.1 mM measured up to 60 secs by FRAP assay; format: cell-based; details: time <= 60.0 sec
T2 sequence (whole entry): T1 sequence (Q96JM7 whole entry)
Procedure, shortened: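 FRAP: HEK293 cells transfected with GFP-3MBT; inhibitor treatment 3–6 h; 488 nm laser bleaching then image acquisition every 2 s on laser scanning confocal microscope. Recovery fitted exponentially from 8–10 nuclei per condition; water as control; experiment repeated 3 independent times.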

[3] = biological target: T2, Lethal(3)malignant brain tumor-like protein 3 (Homo sapiens); assay: Binding affinity to GFP-3MBT tagged L3MBTL3 (unknown origin) assessed as protein half life at 1 uM
[4] = Cytotoxicity in HEK293T/17 cells assessed as effect on cell viability up to 100 uM incubated for 24 hrs by CellTiter-Glo luminescent cell viability assay; format: toxicity, cell-based; details: human, hek293t/17, 24 h
[5] = biological target: T1, Lethal(3)malignant brain tumor-like protein 3; assay: Binding affinity to GFP-3MBT tagged L3MBTL3 (unknown origin) assessed as diffusion coefficient at 1 uM (reference value: 0.1272 um2/s)
[6] = biological target: T1, Lethal(3)malignant brain tumor-like protein 3; assay: Inhibition of L3MBTL3 (unknown origin) using H4K20me2 peptide by Alpha-Screen methylated histone peptide competition assay
[7] = biological target: T2, Lethal(3)malignant brain tumor-like protein 3 (Homo sapiens); assay: Inhibition of GFP-3MBT tagged L3MBTL3 (unknown origin) expressed in HEK293 cells assessed as disruption of foci formation at 100 uM by immunofluorescence assay; format: cell-based
Procedure, shortened: (§1)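 HEK293 cells seeded on coverslips, transfected 16–24 h after seeding with GFP-3MBT or GFP-FLMBT for 48 h; compounds at indicated concentrations for at least 24 h; Hoechst 33342 stain before spinning-disk confocal imaging; foci quantified by % GFP intensity function.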

[8] = biological target: T1, Lethal(3)malignant brain tumor-like protein 3; assay: Binding affinity to L3MBTL3 (unknown origin) by ITC assay
[9] = biological target: T2, Lethal(3)malignant brain tumor-like protein 3 (Homo sapiens); assay: Binding affinity to GFP-tagged full length L3MBTL3 (unknown origin) expressed in HEK293 cells assessed as increase in protein mobility; format: cell-based
[10] = biological target: T2, Lethal(3)malignant brain tumor-like protein 3 (Homo sapiens); assay: Binding affinity to GFP-tagged full length L3MBTL3 (unknown origin) expressed in HEK293 cells assessed as co-localization with full length L3MBTL3; format: cell-based
[11] = biological target: T2, Lethal(3)malignant brain tumor-like protein 3 (Homo sapiens); assay: Inhibition of GFP-tagged full length L3MBTL3 (unknown origin) expressed in HEK293 cells assessed as disruption of foci formation by immunofluorescence assay; format: cell-based
Procedure, shortened: as §1

[12] = biological target: T2, Lethal(3)malignant brain tumor-like protein 3 (Homo sapiens); assay: Binding affinity to flag-tagged full length L3MBTL3 (unknown origin) expressed in HEK293 cell lysates at 5 nmol by; format: subcellular

Structure (SMILES) | Diffusion coefficient [1] [um2/s] | inhibition [2] | T1/2 [3] [s] | Activity [4] | Diffusion coefficient [5] [um2/s] | IC50 [6] [µM] | inhibition [7] | Kd [8] [µM] | Activity [9] | Activity [10] | inhibition [11] | Activity [12]
O=C(c1ccc(C(=O)N2CCC(N3CCCCC3)CC2)cc1)N1CCC(N2CCCCC2)CC1 | 0.036 | inactive | 8.2 | Non-Toxic | 0.124 | > 10 | inactive | > 150 | – | – | – | –
CCN1C(=O)\C(=C/C=C/C=C2/N(CCC(=O)OCOC(C)=O)c3ccc(C(=O)OCOC(C)=O)cc3C2(C)C)C(=O)N(CCC(=O)NCCCCCCNC(=O)c2ccc(Nc3cc(C(=O)N4CCC(N5CCCC5)CC4)ccc3C(=O)N3CCC(N4CCCC4)CC3)cc2)C1=O | – | – | – | – | – | – | – | – | Active | Active | inactive | –
O=C(CCCC[C@@H]1SC[C@@H]2NC(=O)N[C@@H]21)NCCOCCOCCOCCOCCOCCOCCOCCOCCOCCOCCOCCNC(=O)c1ccc(Nc2cc(C(=O)N3CCC(N4CCCC4)CC3)ccc2C(=O)N2CCC(N3CCCC3)CC2)cc1 | – | – | – | – | – | – | – | 0.35 | – | – | – | Active

Source: ChEMBL document CHEMBL5712070, “Discovery of a chemical probe for the L3MBTL3 methyllysine reader domain” (Nat Chem Biol, 2013)
